Results from ChEMBL document CHEMBL1135044, “Studies on the side-chain hydroxylation of ifosfamide and its bromo analogue” (Bioorg Med Chem Lett, 2002).

What was measured:
[1] = Therapeutic index represented as LD50/ED50 was determined
[2] = Dose required to kill 50% of healthy, non-tumour-bearing mice (LD50); conditions: mouse, in vivo
Procedure, shortened: (§1)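 Sub-acute toxicity was tested in healthy, non-tumour-bearing CD2F1 females (12–16 weeks, 25–27 g), given a single ip injection or oral gavage and observed for 45 days. Mortality was pooled from 3–6 experiments, usually 4–7 dose levels, with ≥5 mice per group. Litchfield–Wilcoxon log-dose curves were fitted. LD50 (with 95% confidence limits) and LD5 (taken as MTD) were estimated graphically.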

Mus musculus [3] = species: Mus musculus; test: Maximum tolerated dose against L1210 leukemia in mice; assay type: functional; procedure, shortened: as §1
Mus musculus [4] = species: Mus musculus; test: Effective dose that produce antitumor activity against L1210 leukemia in mice; assay type: functional
Procedure, shortened: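 CD2F1 mice were inoculated ip with 10^5 ascitic L1210 cells in PBS and given a single ip dose on day 3 (advanced disease), following NIH/NCI in vivo screening protocols. ILS was calculated as T/C × 100 − 100 from average survival times. ED50, the dose giving 50% ILS, was read graphically from least-squares dose–effect curves.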

O=P1(NCCCl)OCCCN1CCBr (stereo not drawn)
TI [1]: 9.3 Ratio
LD50 [2]: 320 mg/kg
MTD (Mus musculus [3]): 236 mg/kg
ED50 (Mus musculus [4]): 34.3 mg/kg

[2H]C([2H])(CCl)NP1(=O)OCCCN1C([2H])([2H])CCl (stereo not drawn)
ED50 (Mus musculus [4]): 67.8 mg/kg

O=[P@]1(NCCCl)OCCCN1CCBr
TI [1]: 13.6 Ratio
LD50 [2]: 289 mg/kg
MTD (Mus musculus [3]): 230 mg/kg
ED50 (Mus musculus [4]): 21.3 mg/kg

O=P1(NCCCl)OCCCN1CCCl (stereo not drawn) [IFOSFAMIDE]
TI [1]: 7.1 Ratio
LD50 [2]: 687 mg/kg
MTD (Mus musculus [3]): 518 mg/kg
ED50 (Mus musculus [4]): 96.4 mg/kg

[2H]C([2H])(CCl)NP1(=O)OCCCN1C([2H])([2H])CBr (stereo not drawn)
ED50 (Mus musculus [4]): 23.6 mg/kg

[2H]C([2H])(CCl)N[P@]1(=O)OCCCN1C([2H])([2H])CBr
TI [1]: 17.7 Ratio
LD50 [2]: 265 mg/kg
MTD (Mus musculus [3]): 196 mg/kg
ED50 (Mus musculus [4]): 15 mg/kg
